Bioassay records: PubChem, several laboratories
Yeast growth inh – growth inhibitors of yeast BB579 in restrictive medium, primary screen, yeast lifespan-shortening project, S. cerevisiae. AID 804, 2007. OD615, 48 h. actives 0.51% (n = 140,000). inhibition, % at 10 µM;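 active means inhibition above a set limit, 3 SD over the mean compound inhibition, cut at about 44% in these data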
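System: Saccharomyces cerevisiae DeaD strain BB579, replicative lifespan model yeast. Buffer or medium: restrictive glucose-based CSMM-D medium. Doses: one dose, 10 µM compound with 0.25% DMSO. Timing: 4 h preincubation and 48 h exposure at 30 °C. Detection: turbidity as optical density at 615 nm. Benchmarks: amphotericin B 10 µg/mL, positive.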
RBBP9 inh – human RBBP9 inhibitors, primary screen, biochemical, fluorescence polarization, FP-Rh probe, HTS; Serine hydrolase RBBP9 (Homo sapiens), O75884; recombinant RBBP9; inhibition, % at 7.94 µM; actives 0.2% (n = 220,000);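 active means inhibition above the campaign mean of all tested compounds plus 3 SD, cut at about 14% in these data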;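 further: plate controls were DMSO wells with RBBP9 for no effect and wells lacking RBBP9 protein for full effect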
Target sequence (O75884 whole entry, looked up): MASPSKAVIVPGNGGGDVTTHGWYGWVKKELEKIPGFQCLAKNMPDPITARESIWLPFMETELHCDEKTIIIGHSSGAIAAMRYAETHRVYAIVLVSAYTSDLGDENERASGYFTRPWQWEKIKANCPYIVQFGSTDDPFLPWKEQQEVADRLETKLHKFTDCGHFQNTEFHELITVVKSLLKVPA
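System: RBBP9 protein / Buffer or medium: Tris/NaCl buffer pH 8.0 with 0.1% Pluronic / Probe or stimulus: Serine-hydrolase probe FP-Rh, 375 nM pre-mixing / Dosing: 7.94 µM single dose, 0.794% DMSO / Times: enzyme-compound preincubation 30 min, then probe labeling 45 min, 25 °C / Technique: fluorescence polarization (mP), excitation 525 nm, emission 598 nm / Replication: singlicate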
Yeast lifespan up – compounds extending yeast replicative lifespan, primary screen, S. cerevisiae, OD615 | S. cerevisiae growth with nicotinamide; deaD strain in restrictive glucose medium | inhibition of the nicotinamide effect, % at 10 µM | actives 0.68% (n = 130,000) | AID 775, 2007;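 active means inhibition above a set limit, placed 3 SD over the median of all compounds, cut at about 26% in these data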;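 further: 0% = nicotinamide-treated wells and 100% = cells grown without nicotinamide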
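Material: Modified budding yeast, DeaD strain | Medium: Restrictive glucose medium | Probe or stimulus: 1.5 mM nicotinamide | Dosing: Single dose 10 µM compound, 0.25% DMSO | Times: 48 h at 30 °C | Technique: OD615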
Tb hexokinase – Trypanosoma brucei hexokinase 1 inhibitors, primary screen, biochemical, G6PDH-coupled NADH absorbance, MLSCN library | hexokinase 1 [Trypanosoma brucei] | recombinant TbHK1, G6PDH-coupled NADH A340 | inhibition, % at 10 µM | actives 0.11% (n = 220,000);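 active means inhibition of 50% or more in the single-dose primary screen; inactive means inhibition below 50%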
NCF1 inh – p47phox/p22phox peptide binding inhibitors, primary screen, biochemical, uHTS, NADPH oxidase regulatory subunit | Neutrophil cytosol factor 1 (Homo sapiens), P14598 | fluorescence polarization, 2 h | inhibition, % at 24.7 µM | actives 0.53% (n = 220,000) | AID 1274, 2008;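 active means inhibition above about 30%, limit read from the data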;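 further: 0% = p47phox with labelled peptide and 100% = labelled peptide alone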
Target sequence (P14598 whole entry, looked up): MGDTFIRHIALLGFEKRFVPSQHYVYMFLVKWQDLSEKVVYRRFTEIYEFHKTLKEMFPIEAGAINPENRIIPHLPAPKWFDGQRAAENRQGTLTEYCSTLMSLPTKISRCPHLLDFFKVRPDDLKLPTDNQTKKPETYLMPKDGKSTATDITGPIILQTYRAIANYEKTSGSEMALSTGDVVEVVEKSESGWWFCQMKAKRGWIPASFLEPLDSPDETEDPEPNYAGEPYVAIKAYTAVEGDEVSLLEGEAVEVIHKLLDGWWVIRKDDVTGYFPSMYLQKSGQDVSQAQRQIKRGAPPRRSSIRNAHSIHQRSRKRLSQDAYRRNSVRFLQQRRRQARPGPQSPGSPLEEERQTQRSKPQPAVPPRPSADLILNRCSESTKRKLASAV
SDO1 yeast rescue – growth rescue of sdo1-depleted yeast, primary screen, S. cerevisiae, bone marrow failure model | S. cerevisiae sdo1-depleted JHY4D growth rescue, OD600 30 h; active compounds read high; pdr5 snq2 efflux-pump mutant strain | z-score at 10 µM | actives 0.21% (n = 140,000);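 active means z-score above 3 at both the 24 hr and the 30 hr optical density reads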;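 further: z-score against mean and SD of all compound wells on the same plate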
* marks the source's active call; other numbers are inactive results; nt = no result given; + = active, no number. Hits are enriched below; roughly 1.6% of the tested compounds scored in any of these assays.

SMILES	Yeast growth inh	RBBP9 inh	Yeast lifespan up	Tb hexokinase	NCF1 inh	SDO1 yeast rescue
O=C(CN(CC1CCCO1)C(=O)c1nsc(Cl)c1Cl)NC1CCCC1 (stereo not drawn)	nt	-8	nt	-1	-12	nt
O=C(c1cncc(Br)c1)N1CCc2ccccc2C1	-54	4	43*	-7	-9	0.08
CCOc1ccc(NS(=O)(=O)c2cnc(Cl)c(Cl)c2)cc1	-66	-10	2	-1	2	-1.7
Cc1ccc(S(=O)(=O)C/N=C(/NC(=S)N(c2ccccc2)c2ccccc2)c2ccccc2)cc1	-46	-9	46*	-13	-14	0.05
CN(CCCNC(=O)C1CCN(S(=O)(=O)c2cccc3nsnc23)CC1)Cc1ccccc1	-18	-11	-11	58*	5	0.65
CCc1c(C)c(C#N)c2nc3ccccc3n2c1NCCN(C)C	-122	-1	-14	-6	-16	-2.1
Cc1ccc(S(=O)(=O)Nc2ccc(SC(F)F)cc2)c(C)c1	61*	-1	-3	10	-10	-1
COC(=O)c1cccc(Cn2nnc3ccccc3c2=O)c1	-34	-3	-13	0	114*	1.3
COc1cccc(N(C(=O)Cn2nnc(-c3cccs3)n2)C(C(=O)NC2CCCCC2)c2ccncc2)c1 (stereo not drawn)	-46	1	-3	13	46*	1
Cc1c(C(C)(C(=O)O)c2c(C)n(C)c3ccccc23)c2ccccc2n1C	nt	-8	nt	-1	-7	nt
CCCn1c(/N=C/c2c[nH]c3ccccc23)nc2ccccc21	-28	-6	-24	-1	-26	-1.9
O=C(O)COc1ccc(S(=O)(=O)c2ccc(OCC(=O)O)cc2)cc1	-8	-2	-1	2	35*	0.94
CCOC(=O)C1=C(N)OC2=C(C(=O)CCC2)C1c1sccc1C (stereo not drawn)	-8	-3	47*	-5	-8	0.96
CCCC1/C(=N/O)CC(c2ccccc2)NC1c1ccccc1 (stereo not drawn)	nt	0	nt	-11	-14	nt
O=C(NNC1=Nc2cccc3cccc1c23)c1ccccc1Br	-35	-7	38*	-7	-19	-1.8
CCOC(=O)C1CCCN(C(=O)c2ccc3c(c2)N(Cc2ccccc2)C(=O)c2ccccc2S3=O)C1 (stereo not drawn)	nt	-6	nt	7	-12	nt
COC(=O)C1C(O)=C(C=Nc2ccc3ccccc3c2)C(=O)CC1(C)C (stereo not drawn)	nt	-8	nt	-6	-15	nt
O=C(O)C1CCN(c2ccc(S(=O)(=O)N3CCOCC3)cc2[N+](=O)[O-])CC1	nt	-1	nt	2	69*	nt
Cc1ccc(NC2=C/C(=N\S(=O)(=O)c3cccs3)c3ccccc3C2=O)c(C)c1	-26	9	nt	3	-6	-2
O=C(c1cccc(C(=O)N(c2ccccn2)C2CCCCC2)c1)N(c1ccccn1)C1CCCCC1	nt	-2	nt	-3	-5	nt
Oc1ccc(/C=C/c2nc(-c3ccccc3O)n(-c3ccccc3)n2)cc1	98*	-8	-20	-16	5	-1.1
Cc1ccc(S(=O)(=O)/N=C(/NC(=S)Nc2ccccc2)c2ccccc2)cc1	-2	-14	-24	0	-25	-1.1
CC1(C)CC(=O)N(Cc2ccccc2)C(=O)C1	-15	-9	2	-2	-6	1.1
COc1nc(Nc2nc3ccccc3c(=O)[nH]2)nc2ccc(C)cc12	nt	10	nt	-27	31*	nt
N#CC(c1cccc(Cl)c1)c1ccc2c(C(F)(F)F)cc(C(F)(F)F)nc2n1 (stereo not drawn)	63*	3	-11	-8	-18	-2.1
SMILES	Yeast growth inh	RBBP9 inh	Yeast lifespan up	Tb hexokinase	NCF1 inh	SDO1 yeast rescue
O=C(CSC1=NS(=O)(=O)c2ccccc21)Nc1ccccc1	73*	-8	-11	2	-7	-1.2
CCCCCCCCn1c(N2CCN(c3cccc(Cl)c3)CC2)nc2c1c(=O)[nH]c(=O)n2C	-59	2	-15	-1	-3	-0.07
O=S(=O)(Cc1ccc(Cl)cc1)Nc1ccc(Cl)cn1	nt	-3	nt	-1	-4	nt
COc1cccc(CC(=O)Nc2nc3c(s2)C(=O)CC(C)(C)C3)c1	nt	-8	nt	-4	-39	nt
Cn1c(-c2ccc(Br)cc2)cnc1NCc1cccnc1	-29	5	42*	5	-10	0.09
COc1ccc(-c2cn[nH]c2-c2ccc(OCc3ccc([N+](=O)[O-])cc3)cc2O)cc1	-34	-16	-1	2	35*	-0.54
CCOC(=O)C1C(c2ccccc2)C(C(=O)OCC)C1c1ccccc1 (stereo not drawn)	-4	-9	nt	4	12	-0.37
COc1ccc(CCNC(=O)C/C(C)=N/NC(=O)C(c2ccccc2)c2ccccc2)cc1OC	nt	-7	nt	-22	-5	nt
CC(CN1CCCCC1)NC(=O)c1cc(-c2ccccn2)nc2ccc(Cl)cc12 (stereo not drawn)	nt	-3	nt	-7	-7	nt
Cc1ccc2occ(-c3nn[nH]n3)c(=O)c2c1	6	4	14	35	11	0.78
O=C1CC(c2ccc(O)cc2)Oc2cc(O)cc(O)c21 (stereo not drawn)	-13	2	3	-25	-7	0.78
CCCn1c(=O)[nH]c(=O)c2c1nc(-c1ccccc1)n2CCN1CCOCC1	2	8	57*	-8	1	0.28
O=C(O)c1ccccc1C(=O)NCCc1c(C(=O)O)[nH]c2ccc(Cl)cc12	nt	0	nt	-8	0	nt
CN(C)c1ccc(S(=O)(=O)c2ccc(Cl)cc2)cc1	-12	-1	71*	0	-9	-0.68
Cc1ccc(C(C2=C(O)CC(C)(C)CC2=O)C2C(=O)CC(C)(C)CC2=O)o1 (stereo not drawn)	-12	-3	44*	4	-6	-0.36
Cc1ccc(-c2nnc(Oc3ccc(NC(=O)c4ccccc4)cc3)c3ccccc23)cc1	-21	-10	-2	-3	43*	-0.78
COc1cc(OC)c(NS(=O)(=O)c2cc(C(=O)OCC(=O)NCC3CCCO3)ccc2OC)cc1Cl (stereo not drawn)	nt	-22	nt	-4	-13	nt
O=C(CCSCCC(=O)NCCN1CCOCC1)NCCN1CCOCC1	4	-4	-5	-3	-3	0.83
COc1ccc(-c2nncnn2)cc1	79*	-3	nt	-1	-12	-2.5
COc1ccc(N2C(=O)C3C4c5ccccc5C(C=Nc5ccc(C)cc5C)(c5ccccc54)C3C2=O)cc1 (stereo not drawn)	nt	-3	nt	-7	nt	nt
COCCn1c(SCC(=O)Nc2sc(C)c(C)c2C#N)nnc1-c1ccc(OC)cc1	-21	3	-15	45	-3	-1.1
CCCCCCN1N=C(C)C(C(=O)c2ccc(Cl)cc2)C1=O (stereo not drawn)	87*	0	-5	-4	-16	0.86
CCN1c2ccccc2N(C)C1(C)c1ccccc1 (stereo not drawn)	-18	-11	0	-13	63*	0.47
CN1CCN(CCCNC(=O)Cn2ncc3c4ccccc4n(C)c3c2=O)CC1	-24	-2	-4	-7	-2	0.33
COc1cc(/C=C2\SC(=S)N(NS(=O)(=O)c3ccccc3)C2=O)cc(OC)c1OC	nt	-10	nt	-7	-17	nt
Cc1[nH]c2c(ccc3ccccc32)c1C1C(CCN)C1(C)C (stereo not drawn)	-41	-1	-13	-9	60*	-2.3
Cc1noc(C)c1COC(=O)Cc1ccc(Cl)c(Cl)c1	11	-2	-14	4	+	0.48
